Assay outcomes (PubChem BioAssay)
KCNK3 block: human KCNK3 channel inhibition, primary screen | O14649 | CHO-KCNK3 thallium flux, FluxOR fluorescence; hits give low values | B-score at 10 µM | actives 0.84% (n = 340,000);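 active = B-score under library mean minus 4 SD, starting fluorescence ratio at most library mean plus 5 SD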;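 note: more negative B-score means stronger inhibition of thallium flux through KCNK3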
KCNQ1 act: potentiates or activates the human KCNQ1 potassium channel; P51787; B-score at 10 µM; CHO-K1 KCNQ1, thallium flux FluxOR fluorescence; hits give high values; actives 0.35% (n = 310,000); AID 2648;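 active = fluorescence ratio B-score, a plate-corrected score, at least three library SD, with initial intensity B-score within 5 SD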
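Assay system: CHO-K1 cells stably expressing KCNQ1. Medium: assay buffer for compound exposure, DMSO matched across wells. Timing: 37 °C overnight plating, 90-min dark dye load, 20-min compound pretreatment. Signal: kinetic FluxOR fluorescence, 10 s baseline plus 110 s post-stimulus.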
KCNQ1 inh: blocks the human KCNQ1 potassium channel | P51787 | AID 2642 | CHO-K1 KCNQ1, FluxOR thallium flux fluorescence; hits give high values | actives 1.3% (n = 310,000) | B-score at 10 µM;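 active = compounds whose thallium flux B-score, printed positive for inhibition, exceeds three library SD while starting fluorescence stays within three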;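 note: channel opened by potassium depolarization with thallium stimulus after 20 min compound exposure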
Kir21 inh: Kir2.1 (mouse) channel inhibition. P35561. HEK293-Kir2.1, FluxOR thallium flux fluorescence; hits give low values. B-score at 10 µM. actives 0.85% (n = 310,000). AID 1672;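 active = fluorescence ratio B-score at or below minus 3 SD of library scores, with starting-brightness B-score within 2 SD, cut at about -4.2 in these data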;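 note: channel flux triggered by added potassium and thallium sulfate stimulus; B-score of peak minus minimum fluorescence over baseline after thallium stimulus; more negative B-score means stronger Kir2.1 block with less thallium influx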
hERG rescue: compounds protecting human hERG from proarrhythmic drug block; Q12809; CHO-hERG, FluxOR thallium flux, dofetilide IC70 present; activation (rescue from dofetilide block), less the hit threshold, % at 10 µM; actives 0.51% (n = 310,000); AID 1511;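 active = activation above the mean of controls blocked by dofetilide plus 5 SD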;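 note: thallium influx through hERG after potassium depolarization seen as dye fluorescence rise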
KCNK9 block: blocks the human KCNK9 two-pore domain potassium channel; HEK293 KCNK9, FluxOR thallium flux fluorescence; hits give low values; B-score at 10 µM; actives 1.2% (n = 310,000);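 active = ratio B-score over 3 SD below the library mean, with starting fluorescence within 5 SD of its mean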;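 note: negative B-score means less thallium flux so channel inhibition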
* hit, by the source's call; i = inactive; · = no result given. In the library only some 3.8% were active in any assay of this set; here they are far more common.

SMILES | KCNK3 block | KCNQ1 act | KCNQ1 inh | Kir21 inh | hERG rescue | KCNK9 block
CC(=O)/C(=C/N(C)C)C(=O)Nc1ccc(Cl)cc1Cl | i | i | 10* | -0.06 | -7 | i
O=S(=O)(c1ccc(Cl)cc1)N1CCCC1c1nc(-c2ccc(Cl)cc2)no1 (configuration not stated) | i | i | i | -1.1 | -5 | i
O=C(O)CC(c1ccc(C(F)(F)F)cc1)N1Cc2ccccc2C1=O (configuration not stated) | i | i | i | 0.13 | -5 | i
CCOC(=O)C(Cc1ccccc1)C(=O)Nc1ccc(NC(=O)C(Cc2ccccc2)C(=O)OCC)cc1 (configuration not stated) | i | i | i | 0.09 | -10 | i
O=C(OCC(=O)N1CCN(C(=O)c2ccco2)CC1)c1cccc(F)c1 | i | · | · | · | · | ·
Cc1ccc(NC(=O)c2cc3ccccc3oc2=N)cc1 | i | i | i | 0.66 | -5 | i
Cc1ccc(NC(=O)C(OC(=O)c2ccccc2Cl)c2ccccc2)cc1Cl (configuration not stated) | i | i | i | -1.4 | -3 | i
CC(=O)c1cccc(NCC(=O)Nc2cc(S(=O)(=O)N3CCCCC3)ccc2C)c1 | i | i | i | -0.65 | -13 | i
CC(C)COc1ccc(C(=O)OCC(=O)N(C)CC(=O)Nc2ccc(F)cc2)cc1 | i | i | i | -0.06 | -6 | i
O=C(CNCCC1=CCCCC1)Nc1ccc(N2CCCCCC2)cc1 | i | i | i | -5.6* | -21 | i
CC(C)(C)c1cc(Cl)ccc1OCCn1ccnc1 | i | i | i | -5.6* | 0 | i
O=C(CCCN1C(=O)c2ccccc2C1=O)Oc1ccc(F)cc1 | i | i | i | 0.43 | -3 | i
CCNC(=O)COC(=O)c1cc(S(=O)(=O)N2CCCc3ccccc32)ccc1Cl | i | i | i | -4.4* | -8 | i
CCc1ccccc1NC(=O)C1CCN(C(=O)N2CCOc3ccccc32)CC1 | i | i | i | -0.22 | -11 | i
CCCCCC/C(C)=C1/SC(=S)NC1=O | i | 126* | i | 0.41 | 59* | i
Cc1ccc(NC(=O)c2cccc3cccnc23)cc1 | i | i | i | 0.17 | -8 | -7.6*
CC(C)(C)c1ccc(-c2nnc(SCCC#N)n2C2CCCC2)cc1 | i | i | 6* | 0.5 | -18 | i
COc1cc(OC)cc(-c2c(-c3cccs3)c3cc(-c4ccn[nH]4)ccc3n2C)c1 | i | · | · | · | · | ·
CCNC(=S)NNC(=O)c1cc(-c2cccc(OC)c2)nc2ccccc12 | i | i | 6* | 0.62 | -20 | i
CC1CCCCC1NC(=S)NC(=O)c1cccs1 (configuration not stated) | i | 20* | i | 0.01 | 5.2* | i
COc1ccc(OC)c(NC(=S)N2CCN(C/C=C/c3ccccc3)CC2)c1 | i | i | i | -1.3 | 49* | i
COc1ccccc1C1CN(c2ccc(F)cc2F)N=C1c1cccs1 (configuration not stated) | i | i | i | -0.27 | -4 | -7.4*
CC(Oc1cccc(Cl)c1)C(=O)NCCCCc1ccccc1 (configuration not stated) | i | i | i | -5.5* | -5 | i
CCn1cc(C(=O)NCc2ccc(OC)cc2)c(=O)c2ccc(C)nc21 | i | i | i | 0.67 | -3 | i
COc1ccccc1NS(=O)(=O)c1ccc2oc(N)nc2c1 | i | i | i | -4.3* | -8 | i
CCOc1ccc(CN(C)CC(=O)NCc2ccccc2)cc1 | i | i | i | -0.07 | -16 | i
CN(C)C1=NCCN1CCCCc1ccccc1 | i | · | · | · | · | ·
CCN(CC)S(=O)(=O)c1ccc2[nH]c(=O)cc(C(=O)Nc3cccc(C(C)=O)c3)c2c1 | i | i | i | -0.05 | 22* | i
CCC(CC)NC(=O)c1ccccc1Oc1ccccc1 | i | i | i | -6.9* | -7 | i
COc1ccc(N(CC(=O)NCc2ccccc2)S(=O)(=O)c2c(C)n[nH]c2C)cc1 | i | i | i | 0.03 | -10 | i
